ChEMBL document CHEMBL1255502, “A nonazole CYP51 inhibitor cures Chagas' disease in a mouse model of acute infection” (Antimicrob Agents Chemother, 2010)
Calls of active or inactive are those of the source. No cut-off for these calls is given here.

Assays:
[1] = biological target: Sterol 14-alpha demethylase (Trypanosoma cruzi (strain CL Brener)) (UniProt Q7Z1V1); assay: Inhibition of sterol 14-alpha-demethylase in Trypanosoma cruzi epimastigotes infected in BESM cells assessed as reduction in fecosterol content at 5 uM after 72 hrs; type: cell-based
In short: (§1)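 Log-phase epimastigotes were grown axenically in BHT medium (fetal bovine serum, brain heart infusion) and exposed to 5 μM compound for 72 h, with untreated parasites as the control. Pellets were washed in PBS, extracted in chloroform for 24 h at room temperature, BSTFA-derivatized, and sterols were analysed by GC-MS on a DB5-MS column (200→300°C at 15°C/min).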

[2] = biological target: Sterol 14-alpha demethylase (Trypanosoma cruzi (strain CL Brener)) (UniProt Q7Z1V1); assay: Inhibition of sterol 14-alpha-demethylase in Trypanosoma cruzi amastigotes infected in BESM cells assessed as reduction in episterol content at 5 uM after 72 hrs; type: cell-based
In short: (§2)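 T. cruzi CA-I/72 amastigotes were grown in BESM cells in RPMI 1640 with 5% heat-inactivated FCS at 37°C under 5% CO2. Monolayers were infected for 24 h, then the medium was replaced with 5 μM compound or DMSO; noninfected BESM cells served as a control. Lipids were extracted with chloroform, TMS-derivatized with BSTFA for 2 h, and sterols identified by GC-MS from [M−90]+ and [M+73]+ ions.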

[3] = biological target: Sterol 14-alpha demethylase (Trypanosoma cruzi (strain CL Brener)) (UniProt Q7Z1V1); assay: Inhibition of sterol 14-alpha-demethylase in Trypanosoma cruzi amastigotes infected in BESM cell assessed as abnormalities in nuclear DNA at 0.25 uM after 72 hrs by electron microscopy; type: cell-based
[4] = biological target: Sterol 14-alpha demethylase (Trypanosoma cruzi (strain CL Brener)) (UniProt Q7Z1V1); assay: Inhibition of sterol 14-alpha-demethylase in Trypanosoma cruzi epimastigotes infected in BESM cell assessed as abnormalities in nuclear membrane at 0.25 uM after 72 hrs by electron microscopy; type: cell-based
[5] = biological target: Sterol 14-alpha demethylase (Trypanosoma cruzi (strain CL Brener)) (UniProt Q7Z1V1); assay: Inhibition of sterol 14-alpha-demethylase in Trypanosoma cruzi amastigotes infected in BESM cell assessed as abnormalities in nuclear membrane at 0.25 uM after 72 hrs by electron microscopy; type: cell-based
[6] = biological target: Sterol 14-alpha demethylase (Trypanosoma cruzi (strain CL Brener)) (UniProt Q7Z1V1); assay: Inhibition of sterol 14-alpha-demethylase in Trypanosoma cruzi amastigotes infected in BESM cell assessed as appearance of large autophagic vesicles at 0.25 uM after 48 hrs by electron microscopy; type: cell-based
[7] = biological target: Sterol 14-alpha demethylase (Trypanosoma cruzi (strain CL Brener)) (UniProt Q7Z1V1); assay: Inhibition of sterol 14-alpha-demethylase in Trypanosoma cruzi epimastigotes infected in BESM cell assessed as abnormalities in nuclear DNA at 0.25 uM after 72 hrs by electron microscopy; type: cell-based
[8] = biological target: Sterol 14-alpha demethylase (Trypanosoma cruzi (strain CL Brener)) (UniProt Q7Z1V1); assay: Inhibition of sterol 14-alpha-demethylase in Trypanosoma cruzi amastigotes infected in BESM cell assessed as cell death at 0.25 uM after 72 hrs by electron microscopy
[9] = biological target: Sterol 14-alpha demethylase (Trypanosoma cruzi (strain CL Brener)) (UniProt Q7Z1V1); assay: Inhibition of sterol 14-alpha-demethylase in Trypanosoma cruzi epimastigotes infected in BESM cells assessed as accumulation of lanosterol and eburicol precursors at 5 uM after 72 hrs; type: cell-based; in short: as §1
[10] = biological target: Sterol 14-alpha demethylase (Trypanosoma cruzi (strain CL Brener)) (UniProt Q7Z1V1); assay: Inhibition of sterol 14-alpha-demethylase in Trypanosoma cruzi amastigotes infected in BESM cell assessed as swelling of nuclear membrane at 0.25 uM after 48 hrs by electron microscopy; type: cell-based
[11] = biological target: Sterol 14-alpha demethylase (Trypanosoma cruzi (strain CL Brener)) (UniProt Q7Z1V1); assay: Inhibition of sterol 14-alpha-demethylase in Trypanosoma cruzi epimastigotes infected in BESM cells assessed as reduction in episterol content at 5 uM after 72 hrs; type: cell-based; in short: as §1
[12] = biological target: Sterol 14-alpha demethylase (Trypanosoma cruzi (strain CL Brener)) (UniProt Q7Z1V1); assay: Inhibition of sterol 14-alpha-demethylase in Trypanosoma cruzi amastigotes infected in BESM cells assessed as accumulation of lanosterol and eburicol precursors at 5 uM after 72 hrs; type: cell-based; in short: as §2
[13] = biological target: Sterol 14-alpha demethylase (Trypanosoma cruzi (strain CL Brener)) (UniProt Q7Z1V1); assay: Inhibition of sterol 14-alpha-demethylase in Trypanosoma cruzi epimastigotes infected in BESM cell assessed as cell death at 0.25 uM after 72 hrs by electron microscopy; type: cell-based
[14] = biological target: Sterol 14-alpha demethylase (Trypanosoma cruzi (strain CL Brener)) (UniProt Q7Z1V1); assay: Inhibition of sterol 14-alpha-demethylase in Trypanosoma cruzi amastigotes infected in BESM cells assessed as reduction in fecosterol content at 5 uM after 72 hrs; type: cell-based; in short: as §2
[15] = biological target: Sterol 14-alpha demethylase (Trypanosoma cruzi (strain CL Brener)) (UniProt Q7Z1V1); assay: Inhibition of sterol 14-alpha-demethylase in Trypanosoma cruzi amastigotes infected in BESM cell assessed as blebbing of the cell membrane at 0.25 uM after 48 hrs by electron microscopy; type: cell-based
[16] = biological target: Sterol 14-alpha demethylase (Trypanosoma cruzi (strain CL Brener)) (UniProt Q7Z1V1); assay: Inhibition of sterol 14-alpha-demethylase in Trypanosoma cruzi epimastigotes infected in BESM cell assessed as effect on cell division at 0.25 uM after 72 hrs by electron microscopy; type: cell-based
[17] = biological target: Sterol 14-alpha demethylase (Trypanosoma cruzi (strain CL Brener)) (UniProt Q7Z1V1); settings: BESM, 10 uM
[18] = biological target: Sterol 14-alpha demethylase (Trypanosoma cruzi (strain CL Brener)) (UniProt Q7Z1V1); settings: BESM, 10 uM; remark: listed apart in the source
[19] = biological target: Sterol 14-alpha demethylase (Trypanosoma cruzi (strain CL Brener)) (UniProt Q7Z1V1); settings: BESM, 10 uM; remark: listed apart in the source
[20] = biological target: Sterol 14-alpha demethylase (Trypanosoma cruzi (strain CL Brener)) (UniProt Q7Z1V1); settings: BESM, 10 uM; remark: listed apart in the source
[21] = biological target: Sterol 14-alpha demethylase (Trypanosoma cruzi (strain CL Brener)) (UniProt Q7Z1V1); settings: BESM, 10 uM; remark: listed apart in the source
[22] = biological target: Sterol 14-alpha demethylase (Trypanosoma cruzi (strain CL Brener)) (UniProt Q7Z1V1); settings: BESM, 10 uM; remark: listed apart in the source
[23] = biological target: Sterol 14-alpha demethylase (Trypanosoma cruzi (strain CL Brener)) (UniProt Q7Z1V1); settings: BESM, 10 uM; remark: listed apart in the source
[24] = biological target: Sterol 14-alpha demethylase (Trypanosoma cruzi (strain CL Brener)) (UniProt Q7Z1V1); settings: BESM, 10 uM; remark: listed apart in the source
[25] = biological target: Sterol 14-alpha demethylase (Trypanosoma cruzi (strain CL Brener)) (UniProt Q7Z1V1); settings: BESM, 10 uM; remark: listed apart in the source
[26] = biological target: Sterol 14-alpha demethylase (Trypanosoma cruzi (strain CL Brener)) (UniProt Q7Z1V1); settings: BESM, 10 uM; remark: listed apart in the source
Trypanosoma cruzi [27] = assay: Antimicrobial activity against Trypanosoma cruzi infected in C3H mouse at 40 mg/kg, ip BID administered 24 hrs post infection measured after 12 days; type: functional, organism-based; parameters: dose 40 mg/kg
In short: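 Female C3H mice (7–8 weeks, 17.5–18.0 g, five per group) infected i.p. with 10⁶ tissue-culture trypomastigotes of T. cruzi CA-I/72. Dosing began 24 h postinfection: i.p. in 100 μl of 60% DMSO–40% ddH₂O, twice daily for 30 days. An untreated infected group served as control. Mice were scored for clinical signs (ascitic abdomen, hind-leg weakness) at day 12 postinfection.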

Trypanosoma cruzi [28] = assay: Antimicrobial activity against Trypanosoma cruzi infected in C3H mouse at 50 mg/kg, ip BID administered 24 hrs post infection measured after 12 days; type: functional, organism-based; parameters: dose 50 mg/kg
In short: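 Female C3H mice (7–8 weeks, 17.5–18.0 g, five per group) infected i.p. with 10⁶ tissue-culture trypomastigotes of T. cruzi CA-I/72. The cruzain cysteine-protease inhibitor was given from 24 h postinfection: i.p. in 100 μl of 30% DMSO–70% ddH₂O, twice daily for 30 days. An untreated infected group served as control. Clinical signs (ascites, hind-leg weakness) were assessed at day 12 postinfection.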

Sterol 14-alpha demethylase (Trypanosoma cruzi (strain CL Brener)), sequence (Q7Z1V1 whole entry, looked up, the tested form may be a part): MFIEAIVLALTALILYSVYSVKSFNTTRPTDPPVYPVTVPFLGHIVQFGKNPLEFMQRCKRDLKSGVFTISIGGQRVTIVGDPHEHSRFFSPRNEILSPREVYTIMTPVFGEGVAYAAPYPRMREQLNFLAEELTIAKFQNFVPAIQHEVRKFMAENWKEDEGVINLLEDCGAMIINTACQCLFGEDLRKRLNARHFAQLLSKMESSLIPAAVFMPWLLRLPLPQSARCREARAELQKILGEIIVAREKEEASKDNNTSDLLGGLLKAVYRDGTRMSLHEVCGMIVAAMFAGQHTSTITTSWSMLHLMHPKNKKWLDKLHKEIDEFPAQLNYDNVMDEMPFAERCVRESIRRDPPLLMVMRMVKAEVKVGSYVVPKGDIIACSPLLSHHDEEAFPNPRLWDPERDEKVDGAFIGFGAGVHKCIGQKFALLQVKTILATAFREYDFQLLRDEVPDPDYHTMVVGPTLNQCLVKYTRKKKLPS

CC[C@@H]([C@H](C)O)n1ncn(-c2ccc(N3CCN(c4ccc(OC[C@@H]5CO[C@@](Cn6cncn6)(c6ccc(F)cc6F)C5)cc4)CC3)cc2)c1=O
inhibition [1]: Active | inhibition [2]: Active | inhibition [3]: Active | inhibition [4]: inactive | inhibition [5]: Active | inhibition [6]: Active | inhibition [7]: inactive | inhibition [8]: Active | inhibition [9]: Active | inhibition [10]: Active | inhibition [11]: Active | inhibition [12]: Active | inhibition [13]: inactive | inhibition [14]: Active | inhibition [15]: Active | inhibition [16]: inactive

CC1CCC(C(=O)NC(Cc2c[nH]c3ccccc23)C(=O)Nc2ccncc2)CC1 (centres undefined)
inhibition [1]: Active | inhibition [2]: Active | inhibition [17]: Active | inhibition [18]: inactive | inhibition [19]: inactive | inhibition [20]: inactive | inhibition [9]: Active | inhibition [21]: Active | inhibition [11]: Active | inhibition [22]: Active | inhibition [23]: inactive | inhibition [12]: Active | inhibition [24]: Active | inhibition [14]: Active | inhibition [25]: Active | inhibition [26]: Active | Activity (Trypanosoma cruzi [27]): Active

CN1CCN(C(=O)N[C@@H](Cc2ccccc2)C(=O)N[C@H](/C=C/S(=O)(=O)c2ccccc2)CCc2ccccc2)CC1
Activity (Trypanosoma cruzi [28]): Active
